Published values gathered from unrelated publications.
Lines come from different studies, so protocols differ.
Effect on: enzyme activity
RET: Proto-oncogene tyrosine-protein kinase receptor Ret (RET, Homo sapiens, UniProt P07949)

Compound	target	assay	conditions	remaining activity [%]
Cc1cnc(NC2CCOCC2)nc1-n1cnc(C(=O)NC(CN)c2cc(F)cc(Cl)c2)c1 (stereo not drawn)	Proto-oncogene tyrosine-protein kinase receptor Ret (RET, Homo sapiens, UniProt P07949, V804L)	inhibitor, radiometric	1 µM	93
COC(=O)c1cccc(NC(=O)Nc2cc(C)c3nc(NC(=O)c4ccccc4)sc3c2)c1	RET	inhibitor, radiometric	10 µM	103
CCCOc1ccc(OC)c(F)c1C(=O)c1ccc(C(=O)N[C@@H]2CNC[C@H]2NC(=O)c2ccc3[nH]ncc3c2)cc1	RET	inhibitor	0.1 µM	98
CCN(CC)CCNC(=O)c1c(C)[nH]c(/C=C2\C(=O)Nc3ccc(F)cc32)c1C	RET	inhibitor	0.1 µM	22
COc1cc(NC(=O)Nc2cccc(Br)c2)cc2sc(NC(=O)c3ccccc3)nc12	RET	inhibitor, radiometric	0.1 µM	153
O=C(Nc1cnn(-c2csc(C(=O)NC3COC3)c2)c1)Nc1ccccc1Cl	RET	inhibitor	5 µM	97.8
COc1cc(NC(=O)Nc2ccc(Br)cc2)cc2sc(NC(=O)c3ccccc3)nc12	RET	inhibitor, radiometric	0.1 µM	120
Cc1[nH]c(/C=C2\C(=O)Nc3ccc(F)cc32)c(C)c1C(=O)N[C@H]1CCN(C(=O)N(C)C)C1	RET	inhibitor	1 µM	11
COc1ccc(-c2cn3cc(C(=O)N4CC(O)C4)nc3c(=O)n2C)c(F)c1	RET	inhibitor, radiometric	10 µM	111
O=C(Nc1cnn(-c2csc(C(=O)NC3COC3)c2)c1)Nc1c(F)cccc1Cl	RET	inhibitor	5 µM	98.1
CCOc1ccc(NC(=O)Nc2cc(OC)c3nc(NC(=O)c4ccccc4)sc3c2)cc1	RET	inhibitor, radiometric	0.1 µM	115
CCN(CC)c1ccc(C2=NNC(=O)CC2C)cc1[N+](=O)[O-] (stereo not drawn)	RET	inhibitor	10 µM	102
Cc1ccc(C(=O)Nc2ccc(CN3CCN(C)CC3)c(C(F)(F)F)c2)cc1C#Cc1cnc2cccnn12	RET		23.5 nM	1.3
CC(C)(O)[C@H]1CC[C@H](Nc2ccc3ncc(-c4cccc(C(F)(F)F)c4)n3n2)CC1	RET	inhibitor	1 µM	86.9
CC(C)(C)c1nc(-c2cccc(NS(=O)(=O)c3c(F)cccc3F)c2F)c(-c2ccnc(N)n2)s1	RET	inhibitor, radiometric	1 µM	81
